Source: ChEMBL document CHEMBL3044755, “5-Methyl-1,2,3-thiadiazoles synthesized via ugi reaction and their fungicidal and antiviral activities” (J Agric Food Chem, 2010)

Experiments:
Type in all cases: functional
Mycosphaerella arachidis = assay: Fungicidal activity against Mycosphaerella arachidis at 50 ug/ml by growth inhibition method; conditions: read-out: GI
Procedure, shortened: (§1)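 Mycelial growth inhibition on potato dextrose agar. The panel covered Alternaria solani, Botrytis cinerea, Cercospora arachidicola, C. beticola, Colletotrichum lagenarium, Fusarium oxysporum, Gibberella zeae, Puccinia triticina, Phytophthora infestans, Physalospora piricola, Pellicularia sasakii and Rhizoctonia solani.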

Thanatephorus cucumeris = assay: Fungicidal activity against Thanatephorus cucumeris at 50 ug/ml by growth inhibition method; conditions: read-out: GI; procedure, shortened: as §1
Alternaria solani = assay: Fungicidal activity against Alternaria solani at 50 ug/ml by growth inhibition method; conditions: read-out: GI; procedure, shortened: as §1
Fusarium graminearum = assay: Fungicidal activity against Fusarium graminearum at 50 ug/ml by growth inhibition method; conditions: read-out: GI; procedure, shortened: as §1
Rhizoctonia solani = assay: Fungicidal activity against Rhizoctonia solani at 50 ug/ml by growth inhibition method; conditions: read-out: GI; procedure, shortened: as §1
Phytophthora infestans = assay: Fungicidal activity against Phytophthora infestans at 50 ug/ml by growth inhibition method; conditions: read-out: GI; procedure, shortened: as §1
Cercospora beticola = assay: Fungicidal activity against Cercospora beticola at 50 ug/ml by growth inhibition method; conditions: read-out: GI; procedure, shortened: as §1
Tobacco mosaic virus [1] = assay: In vitro antiviral activity against Tobacco mosaic virus (TMV) infected tobacco leaves at 500 ug/ml
Tobacco mosaic virus [2] = assay: In vitro antiviral activity against Tobacco mosaic virus (TMV) infected tobacco leaves at 100 ug/ml
Puccinia triticina = assay: Fungicidal activity against Puccinia triticina at 50 ug/ml by growth inhibition method; conditions: read-out: GI; procedure, shortened: as §1
[3] = system: Botryosphaeria berengeriana; assay: Fungicidal activity against Botryosphaeria berengeriana at 50 ug/ml by growth inhibition method; conditions: read-out: GI; procedure, shortened: as §1
Colletotrichum lagenaria = assay: Fungicidal activity against Colletotrichum lagenaria at 50 ug/ml by growth inhibition method; conditions: read-out: GI; procedure, shortened: as §1

Compound | inhibition of growth at 50 µg/mL (Mycosphaerella arachidis) | inhibition of growth at 50 µg/mL (Thanatephorus cucumeris) | inhibition of growth at 50 µg/mL (Alternaria solani) | inhibition of growth at 50 µg/mL (Fusarium graminearum) | inhibition of growth at 50 µg/mL (Rhizoctonia solani) | inhibition of growth at 50 µg/mL (Phytophthora infestans) | inhibition of growth at 50 µg/mL (Cercospora beticola) | inhibition at 500 µg/mL (Tobacco mosaic virus [1]) | inhibition at 100 µg/mL (Tobacco mosaic virus [2]) | inhibition of growth at 50 µg/mL (Puccinia triticina) | inhibition of growth at 50 µg/mL [3] | inhibition of growth at 50 µg/mL (Colletotrichum lagenaria)
Cc1ccc(N(C(=O)c2nnsc2C)C(C(=O)NC2CCCCC2)c2ccc(O)cc2)cc1F (stereo not drawn) | 45% | 0% | 13% | 14% | 22% | 25% | 25% | 34% | 9% | 0% | 0% | 36%
Cc1cccc(C(C(=O)NC(C)C)N(C(=O)c2nnsc2C)c2ccc(C)c(F)c2)c1 (stereo not drawn) | 9% | 0% | 0% | 0% | 0% | 13% | 25% | 35% | 14% | 0% | 0% | 0%
Cc1ccc(N(C(=O)c2nnsc2C)C(C(=O)NC(C)C)c2ccccc2C)cc1F (stereo not drawn) | 36% | 0% | 56% | 27% | 22% | 31% | 0% | 55% | 36% | 0% | 0% | 50%
Cc1ccc(N(C(=O)c2nnsc2C)C(C(=O)NC(C)C)c2cccc(O)c2)cc1F (stereo not drawn) | 0% | 0% | 0% | 0% | 2% | 38% | 11% | 20% | 4% | 0% | 0% | 14%
Cc1ccc(N(C(=O)c2nnsc2C)C(C(=O)NC(C)C)c2ccccc2O)cc1F (stereo not drawn) | 0% | 41% | 0% | 50% | 26% | 0% | 0% | 56% | 27% | 0% | 19% | 50%
Cc1ccc(N(C(=O)c2nnsc2C)C(C(=O)NC2CCCCC2)c2ccccc2)cc1F (stereo not drawn) | 18% | 65% | 25% | 27% | 0% | 38% | 0% | 71% | 51% | 0% | 69% | 0%
Cc1ccc(N(C(=O)c2nnsc2C)C(C(=O)NC2CCCCC2)c2ccc([N+](=O)[O-])cc2)cc1F (stereo not drawn) | 45% | 0% | 0% | 0% | 2% | 50% | 25% | 70% | 8% | 0% | 0% | 14%
Cc1ccc(N(C(=O)c2nnsc2C)C(C(=O)NC2CCCCC2)c2cccc([N+](=O)[O-])c2)cc1F (stereo not drawn) | 0% | 0% | 0% | 0% | 4% | 44% | 25% | 57% | 9% | 0% | 0% | 0%
Cc1ccc(N(C(=O)c2nnsc2C)C(C(=O)NC2CCCCC2)c2ccccc2[N+](=O)[O-])cc1F (stereo not drawn) | 27% | 0% | 0% | 0% | 9% | 50% | 25% | 11% | 5% | 0% | 12% | 0%
